# Results: PMC3697071 (Natural product communications, 2010)
# Experiments:
# [1] = test system: Aspergillus fumigatus ATCC 90906; assay: Antimicrobial assay; format: cell-based; settings: for IC50: Aspergillus fumigatus, ATCC90906, read-out: A. fumigatus IC50; for A. fumigatus MIC: second value of IC50/MIC; for A. fumigatus IC50: first value of IC50/MIC
# [2] = test system: Leishmania donovani promastigotes; assay: Antileishmanial assay; format: cell-based; settings: 72 h; for IC50 / IC90: Leishmania donovani; for IC50: read-out: L. donovani IC50; for IC90: read-out: L. donovani IC90; for L. donovani IC50 / L. donovani IC90: promastigotes
# [3] = test system: Cryptococcus neoformans ATCC 90113; assay: Antimicrobial assay; format: cell-based; settings: for MIC / IC50: Cryptococcus neoformans; for MIC: ATCC90113, read-out: C. neoformans MIC; for IC50: ATCC90113, read-out: C. neoformans IC50; for C. neoformans MIC: second value of IC50/MIC; for C. neoformans IC50: first value of IC50/MIC
# [4] = test system: Candida albicans ATCC 90028; assay: Antimicrobial assay; format: cell-based; settings: for IC50: Candida albicans, ATCC90028, read-out: C. albicans IC50; for C. albicans IC50: first value of IC50/MIC
# [5] = test system: P. falciparum D6 (chloroquine-sensitive, Sierra Leone); assay: Antimalarial/parasite LDH assay, D6 clone; format: cell-based, Plasmodium falciparum; settings: for IC50: Plasmodium falciparum, D6, read-out: P. falciparum D6 IC50; for P. falciparum D6 IC50: chloroquine-sensitive clone D6
# [6] = test system: P. falciparum W2 (chloroquine-resistant, Indochina); assay: Antimalarial/parasite LDH assay, W2 clone; format: cell-based, Plasmodium falciparum; settings: for IC50: Plasmodium falciparum, W2, read-out: P. falciparum W2 IC50; for P. falciparum W2 IC50: chloroquine-resistant clone W2
# Plasmodium falciparum = assay: Antimalarial/parasite LDH assay, strains not distinguished in text; format: cell-based; settings: for IC50: Plasmodium falciparum, read-out: antiplasmodial IC50; for antimalarial activity against Plasmodium falciparum: result in words
# Method in brief: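 Colorimetric assay of parasite lactate dehydrogenase (pLDH) activity in P. falciparum cultures, run in 96-well format on two strains: Sierra Leone D6 (chloroquine-sensitive) and Indochina W2 (chloroquine-resistant). DMSO served as vehicle control, with artemisinin and chloroquine as drug controls.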
# [7] = test system: methicillin-resistant S. aureus ATCC 43300 (MRS); assay: Antimicrobial assay; format: cell-based, Staphylococcus aureus; settings: for IC50 / MIC: Staphylococcus aureus; for IC50: ATCC43300, read-out: MRS IC50; for MIC: ATCC43300, read-out: MRS MIC; for MRS MIC / MRS IC50: methicillin-resistant S. aureus; for MRS MIC: second value of IC50/MIC; for MRS IC50: first value of IC50/MIC
# Method in brief: (§1)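 Modified CLSI broth susceptibility method. Ciprofloxacin drug control in each assay. […] MIC is the lowest test concentration allowing no detectable growth.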
# [8] = test system: Staphylococcus aureus ATCC 29213; assay: Antimicrobial assay; format: cell-based; settings: for IC50 / MIC: Staphylococcus aureus; for IC50: ATCC29213, read-out: S. aureus IC50; for MIC: ATCC29213, read-out: S. aureus MIC; for S. aureus MIC: second value of IC50/MIC; for S. aureus IC50: first value of IC50/MIC
# Method in brief: as §1
# [9] = test system: Pseudomonas aeruginosa ATCC 27853; assay: Antimicrobial assay; format: cell-based; settings: for IC50: ATCC27853, read-out: P. aureginosa IC50; for P. aureginosa IC50: first value of IC50/MIC
# Method in brief: as §1
# [10] = test system: Mycobacterium intracellulare ATCC 23068; assay: Antimicrobial assay; format: cell-based; settings: for IC50: ATCC23068, read-out: M. intracellulare IC50; for M. intracellulare MIC: second value of IC50/MIC; for M. intracellulare IC50: first value of IC50/MIC
# Method in brief: as §1
# [11] = test system: Escherichia coli ATCC 35218; assay: Antimicrobial assay; format: cell-based; settings: for IC50: ATCC35218, read-out: E. coli IC50; for E. coli IC50: first value of IC50/MIC
# Method in brief: as §1
# Candida krusei ATCC 6258 = assay: Antimicrobial assay; format: cell-based; settings: for C. krusei MIC: second value of IC50/MIC; for C. krusei IC50: first value of IC50/MIC
# [12] = test system: monkey kidney fibroblasts (VERO); assay: Cytotoxicity assay; format: cell-based; settings: VERO cells; max dose […] for pure compounds
# [13] = test system: Candida glabrata ATCC 90030; assay: Antimicrobial assay; format: cell-based; settings: for C. glabrata IC50: first value of IC50/MIC
SMILES,IC50 [1],IC50 [2],IC90 [2],IC50 [4],IC50 [5],IC50 [6],IC50 [7],IC50 [8],IC50 ([9]; Pseudomonas aeruginosa),IC50 ([10]; Mycobacterium intracellulare),IC50 ([11]; Escherichia coli),MRS MIC [7],S. aureus MIC [8],MRS IC50 [7],S. aureus IC50 [8],P. aureginosa IC50 [9],M. intracellulare IC50 [10],C. krusei IC50 (Candida krusei ATCC 6258),C. glabrata IC50 [13],A. fumigatus IC50 [1],also measured
"C[C@@H]1[C@H](O)[C@@H](C)/C=C/C=C/C=C/C=C/C=C/C=C/C=C/[C@H](O[C@@H]2O[C@H](C)[C@@H](O)[C@H](N)[C@@H]2O)C[C@@H]2O[C@](O)(C[C@@H](O)C[C@@H](O)[C@H](O)CC[C@@H](O)C[C@@H](O)CC(=O)O[C@H]1C)C[C@H](O)[C@H]2C(=O)O [Amphotericin B, reference compound]",1.29 µg/mL,0.13 µg/mL,0.3 µg/mL,0.43 µg/mL,,,,,,,,,,,,,,,,,MIC [3]: 1.25 µg/mL
"C[C@@H]1CC[C@H]2[C@@H](C)C(=O)O[C@@H]3O[C@@]4(C)CC[C@@H]1[C@]32OO4 [Artemisinin, reference compound]",,,,,< 0.026 µg/mL,< 0.026 µg/mL,,,,,,,,,,,,,,,IC50 (Plasmodium falciparum): < 0.026 µg/mL
"CCN(CC)CCCC(C)Nc1ccnc2cc(Cl)ccc12 (stereo not drawn) [Chloroquine, reference compound]",,,,,< 0.026 µg/mL,0.14 µg/mL,,,,,,,,,,,,,,,
"O=C(O)c1cn(C2CC2)c2cc(N3CCNCC3)c(F)cc2c1=O [Ciprofloxacin, reference compound]",,,,,,,0.08 µg/mL,0.1 µg/mL,0.06 µg/mL,0.3 µg/mL,0.004 µg/mL,,,,,,,,,,"MIC [7]: 0.25 µg/mL; MIC [8]: 0.25 µg/mL; MIC ([9]; Pseudomonas aeruginosa, ATCC27853, read-out: P. aureginosa MIC): 0.25 µg/mL; MIC ([10]; Mycobacterium intracellulare, ATCC23068, read-out: M. intracellulare MIC): 1 µg/mL; MIC ([11]; Escherichia coli, ATCC35218, read-out: E. coli MIC): 0.008 µg/mL"
"CC(C)C1=C(O)C(=O)C2=C(CC[C@H]3C(C)(C)CCC[C@]23C)C1=O [Compound 2, royleanone]",> 20 µg/mL,,,> 20 µg/mL,> 4.76 µg/mL,> 4.76 µg/mL,> 20 µg/mL,> 20 µg/mL,> 20 µg/mL,> 20 µg/mL,> 20 µg/mL,,,,,,,,,,IC50 [3]: > 20 µg/mL
"CC(C)C1=CC2=CC(=O)[C@H]3C(C)(C)CCC[C@]3(C)C2=C(O)C1=O [Compound 3, taxodione]",8.9 µg/mL,0.08 µg/mL,0.21 µg/mL,12.5 µg/mL,1.2 µg/mL,1.2 µg/mL,1.47 µg/mL,1.35 µg/mL,> 20 µg/mL,11.9 µg/mL,> 20 µg/mL,2.5 µg/mL,2.5 to 5 µg/mL,,,,,,,,MIC [7]: 2.5 µg/mL; MIC [8]: 5 µg/mL; M. intracellulare MIC [10]: −; C. krusei MIC (Candida krusei ATCC 6258): −; A. fumigatus MIC [1]: −; IC50 [3]: 0.58 µg/mL; MIC [3]: 1.25 µg/mL; C. neoformans MIC [3]: 1.25 µg/mL; C. albicans MIC ([4]; second value of IC50/MIC): −; IC50 (Plasmodium falciparum): 1.2 to 4.8 µg/mL; antimalarial activity against Plasmodium falciparum (Plasmodium falciparum): weak antimalarial activity
"CC(C)c1cc2c(cc1O)[C@@]1(C)CCCC(C)(C)[C@@H]1CC2 [Compound 6, ferruginol]",> 20 µg/mL,4 µg/mL,13 µg/mL,> 20 µg/mL,> 4.76 µg/mL,> 4.76 µg/mL,0.96 µg/mL,1.33 µg/mL,> 20 µg/mL,14.5 µg/mL,> 20 µg/mL,2.5 µg/mL,2.5 to 5 µg/mL,,,,,,,,MIC [7]: 2.5 µg/mL; MIC [8]: 2.5 µg/mL; M. intracellulare MIC [10]: −; IC50 [3]: > 20 µg/mL
"CC(C)c1cc2c(c(O)c1O)[C@@]1(C)CCCC(C)(C)C1=C(O)C2=O [Compound 7, 6-hydroxysalvinolone]",,,,,,,,,,,,2.5 µg/mL,5 µg/mL,1.56 µg/mL,1.75 µg/mL,−/− (=Not Active),−/− (=Not Active),−/− (- =Not Active),−/− (- =Not Active),11.2 µg/mL,VERO TC50 [12]: 4.5 µg/mL; A. fumigatus MIC [1]: −; L. donovani IC50 [2]: 3.2 µg/mL; L. donovani IC90 [2]: 6.5 µg/mL; C. neoformans IC50 [3]: 0.96 µg/mL; C. neoformans MIC [3]: 2.5 µg/mL; C. albicans IC50 [4]: −/− (- =Not Active); P. falciparum D6 IC50 [5]: 1.8 µg/mL; P. falciparum W2 IC50 [6]: 2.5 µg/mL; antimalarial activity against Plasmodium falciparum (Plasmodium falciparum): weak antimalarial activity; E. coli IC50 [11]: −/− (=Not Active)
"CC(CO)c1cc2c(c(O)c1O)[C@@]1(C)CCCC(C)(C)C1=C(O)C2=O (stereo partly drawn) [Compound 8, 6,11,12,16-tetrahydroxy-5,8,11,13-abietatetra-en-7-one]",,,,,,,,,,,,20 µg/mL,20 µg/mL,8.44 µg/mL,6.8 µg/mL,−/− (=Not Active),−/− (=Not Active),14.5 µg/mL,14.9 µg/mL,−/− (- =Not Active),C. krusei MIC (Candida krusei ATCC 6258): 20 µg/mL; C. glabrata MIC ([13]; second value of IC50/MIC): 20 µg/mL; L. donovani IC50 [2]: 12 µg/mL; L. donovani IC90 [2]: 22 µg/mL; C. neoformans IC50 [3]: 5.9 µg/mL; C. neoformans MIC [3]: 20 µg/mL; C. albicans IC50 [4]: −/− (- =Not Active); P. falciparum D6 IC50 [5]: 3.0 µg/mL; P. falciparum W2 IC50 [6]: 4.8 µg/mL; E. coli IC50 [11]: −/− (=Not Active)
"CC1=C(C)C2=CC(=O)c3c(O)c4c(c(O)c3[C@@]2(C)CC1)O[C@@H](C)C4 [Compound 9, uncinatone]",,,,,,,,,,,,,,−/− (=Not Active),−/− (=Not Active),−/− (=Not Active),−/− (=Not Active),−/− (- =Not Active),−/− (- =Not Active),−/− (- =Not Active),L. donovani IC50 [2]: 0.2 µg/mL; L. donovani IC90 [2]: 0.9 µg/mL; C. neoformans IC50 [3]: −/− (- =Not Active); C. albicans IC50 [4]: −/− (- =Not Active); antimalarial activity against Plasmodium falciparum (Plasmodium falciparum): inactive; E. coli IC50 [11]: −/− (=Not Active)
"CC(C)c1cc2c(c(O)c1OC1OCC(O)C(O)C1O)C1(C)CCCC(C)(C)C1CC2 (stereo not drawn) [Compound 10, 11-hydroxy-8,11,13-abietatriene-12-O-β-xylopyranoside]",,,,,,,,,,,,,,−/− (=Not Active),−/− (=Not Active),−/− (=Not Active),−/− (=Not Active),−/− (- =Not Active),−/− (- =Not Active),−/− (- =Not Active),C. neoformans IC50 [3]: −/− (- =Not Active); C. albicans IC50 [4]: −/− (- =Not Active); E. coli IC50 [11]: −/− (=Not Active)
"N=C(N)c1ccc(OCCCCCOc2ccc(C(=N)N)cc2)cc1 [Pentamidine, reference compound]",,1.4 µg/mL,6 µg/mL,,,,,,,,,,,,,,,,,,
